Columns and labels:
[1] = target: Histamine H2 receptor (Cavia porcellus) (UniProt P47747); assay: In vitro Histamine H2 receptor antagonist activity in the histamine-stimulated guinea pig right atrium; format: functional, tissue-based; conditions: Cardiac atrium
[2] = Delta logPoct-cyc; format: ADME; conditions: octanol/water
Summary of the method: (§1)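 Shake-flask partitioning at 37 °C in 1-octanol/water and cyclohexane/water, with buffer salts setting aqueous pH. Aqueous-phase compound concentration was read spectrophotometrically before and after partitioning. Neutral-form log P was calculated from eq 1 using the measured log P at a stated pH and the pKa.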

[3] = (§2) Logarithm of partition coefficient of the neutral form of compound given for octanol/water solvent system; format: physicochemical
Summary of the method: as §1, with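 “pKa. Values are means of ≥2 determinations. Δlog P = log P(octanol) − log P(cyclohexane).” for “pKa.”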

[4] = Log of (Cbrain/Cblood) in rats; conditions: rat
[5] = Partition coefficient (Log Pn, neutral form, cyclohexane/water); format: ADME
Summary of the method: as §1, with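 “pKa. Values are means of ≥2 determinations. Δlog P = log P(octanol) − log P(cyclohexane).” for “pKa.”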

[6] = Change in logarithm of partition coefficient of the compound; format: physicochemical; conditions: octanol/water
Summary of the method: as §1, with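 “pKa. Values are means of ≥2 determinations. Δlog P = log P(octanol) − log P(cyclohexane).” for “pKa.”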

[7] = as §2; format: physicochemical; summary of the method: as §1; remark: listed apart in the source
[8] = Log (Cbrain/Cblood) in rats; conditions: rat
[9] = Logarithm of partition coefficient of the neutral form of compound given for […]/water solvent system; format: physicochemical; conditions: octanol/water

Sequence of Histamine H2 receptor (Cavia porcellus) (P47747 whole entry): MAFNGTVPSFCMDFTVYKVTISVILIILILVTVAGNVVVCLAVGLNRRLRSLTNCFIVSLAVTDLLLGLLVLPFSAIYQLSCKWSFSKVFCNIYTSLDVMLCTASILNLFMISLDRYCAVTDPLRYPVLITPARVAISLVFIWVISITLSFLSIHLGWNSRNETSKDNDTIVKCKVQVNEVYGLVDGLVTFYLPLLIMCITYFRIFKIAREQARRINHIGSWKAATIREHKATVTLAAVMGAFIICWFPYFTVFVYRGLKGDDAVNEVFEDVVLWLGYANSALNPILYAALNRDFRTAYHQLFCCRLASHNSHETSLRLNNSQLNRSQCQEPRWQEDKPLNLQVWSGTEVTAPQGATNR

| Compound | -Log KB [1] | Log Pn [5] | delta Log P [6] | logP [7] | Kp ([4]; in vivo) | also measured |
| --- | --- | --- | --- | --- | --- | --- |
| CN(C)c1cccc(-c2csc(NC(=N)N)n2)c1 | < 3.8 | – | – | – | – | – |
| COc1cccnc1CCCCNc1ncc(Cc2ccc(C)nc2)c(=O)[nH]1 [ICOTIDINE] | – | – | – | – | – | delta logP [2]: 5.18; logP [3]: 2.58 |
| NC(N)=Nc1nc(-c2ccccc2)cs1 | – | -1.28 | 3.92 | 2.64 | – | Kp ([4]; brain and blood): 0.66; Kp ([8]; brain and blood): 0.661 |
| CC(=O)Nc1cccc(-c2csc(N=C(N)N)n2)c1 | 7.36 | – | – | – | 0.018 | Kp ([8]; in vivo): 0.0269 |
| c1ccc(NCCCOc2cccc(CN3CCCCC3)c2)nc1 | 6.09 | 3.23 | 1.06 | 4.29 | 4.85 | Kp ([8]; in vivo): 4.9 |
| c1cc(CN2CCCCC2)cc(OCCCNc2nc3ccccc3o2)c1 | 7.19 | – | – | – | 1.42 | – |
| N=C(N)Nc1nc(-c2ccccc2)cs1 | 5.93 | – | – | – | – | – |
| c1cc(CN2CCCCC2)cc(OCCCNc2ccc3ccccc3n2)c1 | 6.21 | – | – | – | – | – |
| NCCCOc1cccc(CN2CCCCC2)c1 | 5.19 | – | – | – | – | – |
| CC(NCCCOc1cccc(CN2CCCCC2)c1)=C(C#N)C#N | < 4.9 | – | – | – | – | – |
| C/N=C(\NC#N)Nc1cccc(-c2csc(N=C(N)N)n2)c1 | 7.84 | -2.66 | 4.26 | – | – | Kp ([4]; brain and blood): 0.0293; Kp ([8]; brain and blood): 0.0288 |
| CC(=O)NCCCOc1cccc(CN2CCCCC2)c1 | 7.79 | 0.22 | 1.93 | 2.15 | 0.346 | Kp ([8]; in vivo): 0.347 |
| O=C(NCCCOc1cccc(CN2CCCCC2)c1)c1ccccc1 | 7.79 | 2.18 | 1.79 | 3.97 | 0.58 | Kp ([8]; in vivo): 0.575 |
| O=S(=O)(NCCCOc1cccc(CN2CCCCC2)c1)c1ccccc1 | < 4.8 | – | – | – | – | – |
| c1cc(CN2CCCCC2)cc(OCCCNc2nccs2)c1 | 7.41 | – | – | – | 1.98 | Kp ([8]; in vivo): 2.75 |
| OCCCOc1cccc(CN2CCCCC2)c1 | – | 1.31 | – | 2.78 | – | – |
| Cc1csc(N=C(N)N)n1 | 6.27 | -2.79 | 4.03 | – | 0.873 | Kp ([8]; in vivo): 0.912 |
| c1ccc(NCCCOc2cccc(CN3CCCCC3)c2)cc1 | 5.7 | – | – | – | – | – |
| N=C(N)Nc1nc(-c2cccc(N)c2)cs1 | 7.33 | -3.19 | 4.6 | 1.41 | – | Kp ([4]; brain and blood): 0.0705; Kp ([8]; brain and blood): 0.0708 |
| FC(F)(F)CNCCCOc1cccc(CN2CCCCC2)c1 | < 4.3 | – | – | – | – | – |
| COc1ccc(CN(CCN(C)C)c2ccccn2)cc1 [PYRILAMINE] | – | – | – | 3.3 | – | delta logP [2]: 0.71 |
| Clc1cccc(Cl)c1N=C1NCCN1 [CLONIDINE] | – | – | – | – | – | delta logP [2]: 2.44 |

Second part, led by results:

| -Log KB [1] | Log Pn [5] | delta Log P [6] | logP [7] | Kp ([4]; in vivo) | Compound | also measured |
| --- | --- | --- | --- | --- | --- | --- |
| < 4.3 | – | – | – | – | CN(C)Cc1ccc(-c2ccc(Nc3[nH]ccc3[N+](=O)[O-])cc2)o1 | – |
| 6.5 | – | – | 1.98 | 0.00753 | CC/N=C(\NC#N)NCCSCc1ncccc1Br | Kp ([8]; in vivo): 0.00708 |
| 6.63 | -1.48 | 3.12 | 1.64 | – | CN(C)Cc1ccc(CSCCNc2[nH]ccc2[N+](=O)[O-])o1 | Kp ([4]; brain and blood): 0.0652; Kp ([8]; brain and blood): 0.0759 |
| 7.24 | -1.34 | 3.09 | 1.75 | – | O=[N+]([O-])c1cc[nH]c1NCCSCc1ncccc1Br | Kp ([4]; brain and blood): 0.214; Kp ([8]; brain and blood): 0.214 |
| 6.97 | – | – | – | – | O=[N+]([O-])c1c(Cc2ccccc2)c[nH]c1NCCSCc1ccccn1 | Kp ([4]; brain and blood): 0.724; Kp ([8]; brain and blood): 0.759 |
| 5.59 | – | – | – | – | CN(C)c1cc(-c2n[nH]c(N)n2)ccn1 | Kp ([8]; brain and blood): 0.0676 |
| 7.91 | -1.48 | 3.81 | 2.33 | – | Cc1ccc(Cc2c[nH]c(NCCSCc3ccc(CN(C)C)o3)nc2=O)cn1 [LUPITIDINE] | Kp ([4]; brain and blood): 0.0884; Kp ([8]; brain and blood): 0.0871; Log Pn [9]: 2.64 |
| < 3.8 | – | – | – | – | CN(C)Cc1ccc(-c2cccc(CNc3[nH]ccc3[N+](=O)[O-])c2)o1 | – |
| – | – | – | 0.6 | – | CNC(=NCCSCc1csc(N=C(N)N)n1)NC#N [TIOTIDINE] | – |
| 7.31 | – | – | 1.04 | – | Cc1[nH]cnc1CSCCNc1[nH]ccc1[N+](=O)[O-] | – |
| 7.35 | 1.11 | 2.54 | 3.65 | 0.184 | CN(C)Cc1ccc(CSCCNc2[nH]cc(Cc3ccccc3)c2[N+](=O)[O-])o1 | Kp ([8]; in vivo): 0.186 |
| 6.6 | – | – | – | 0.454 | CN(C)Cc1ccnc(-c2cccc(Nc3[nH]ccc3[N+](=O)[O-])c2)c1 | Kp ([8]; in vivo): 0.525 |
| 6.7 | – | – | – | 0.18 | O=[N+]([O-])c1cc[nH]c1NCCSCc1ccccn1 | – |
| 6.02 | 0.22 | 2.88 | 3.1 | – | CN(C)Cc1ccc(-c2cccc(Nc3[nH]ccc3[N+](=O)[O-])c2)o1 | Kp ([4]; brain and blood): 0.545; Kp ([8]; brain and blood): 0.537 |
| 6.84 | -0.67 | 3.46 | 2.79 | – | O=[N+]([O-])c1cc[nH]c1NCCSCc1nccc2ccccc12 | – |
| 7.46 | 3.72 | 1.69 | – | 1.38 | c1cc(CN2CCCCC2)cc(OCCCNc2nc3ccccc3s2)c1 [ZOLANTIDINE] | – |
| 7.05 | < -3 | – | 0.27 | 0.0586 | CN/C(=C\[N+](=O)[O-])NCCSCc1ccc(CN(C)C)o1 [RANITIDINE] | Kp ([8]; in vivo): 0.0589 |
| – | – | – | 4.57 | – | CN(C)Cc1ccc(CSCCNc2ncc(Cc3ccc4ccccc4c3)c(O)n2)o1 | delta logP [2]: 4.1 |
| 4.67 | – | – | – | – | CS(=O)(=O)NCCCOc1cccc(CN2CCCCC2)c1 | – |

From ChEMBL document CHEMBL1124065, “Development of a new physicochemical model for brain penetration and its application to the design of centrally acting H2 receptor histamine antagonists” (J Med Chem, 1988)
